This is an account of results in ChEMBL document CHEMBL3352117, “Piperazine and piperidine carboxamides and carbamates as inhibitors of fatty acid amide hydrolase (FAAH) and monoacylglycerol lipase (MAGL)” (Bioorg Med Chem, 2014).

Assay [1] concerns the target T1, Fatty-acid amide hydrolase 1 (Homo sapiens, UniProt O00519).
T1 sequence (O00519 whole entry): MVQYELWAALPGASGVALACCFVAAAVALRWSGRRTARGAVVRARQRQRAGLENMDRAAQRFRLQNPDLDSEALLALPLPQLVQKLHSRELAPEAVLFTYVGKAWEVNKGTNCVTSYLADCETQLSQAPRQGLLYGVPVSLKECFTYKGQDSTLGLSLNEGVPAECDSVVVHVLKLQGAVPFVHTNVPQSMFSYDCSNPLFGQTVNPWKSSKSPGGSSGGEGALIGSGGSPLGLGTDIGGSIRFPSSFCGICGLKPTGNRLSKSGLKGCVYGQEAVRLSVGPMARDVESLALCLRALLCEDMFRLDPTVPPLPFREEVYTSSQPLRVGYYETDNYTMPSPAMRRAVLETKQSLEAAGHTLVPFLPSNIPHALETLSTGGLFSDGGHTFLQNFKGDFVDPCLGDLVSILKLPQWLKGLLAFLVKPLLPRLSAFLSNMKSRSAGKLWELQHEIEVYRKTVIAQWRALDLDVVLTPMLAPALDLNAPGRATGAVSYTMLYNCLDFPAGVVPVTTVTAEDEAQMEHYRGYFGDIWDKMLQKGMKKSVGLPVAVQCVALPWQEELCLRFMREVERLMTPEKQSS
Put plainly: Inhibition of human recombinant FAAH expressed in COS7 cells using anandamide as substrate. The class given is cell-based, COS-7. Summed up:
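Membranes of COS-7 cells transiently overexpressing human recombinant FAAH, 1 ug protein per incubation. Anandamide substrate at 20 uM, including 10 nM 3H-anandamide tracer (specific activity 60 […]/mmol).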

For another assay, the target named is T2, Monoglyceride lipase (Homo sapiens, UniProt Q99685).
T2 sequence (Q99685 whole entry): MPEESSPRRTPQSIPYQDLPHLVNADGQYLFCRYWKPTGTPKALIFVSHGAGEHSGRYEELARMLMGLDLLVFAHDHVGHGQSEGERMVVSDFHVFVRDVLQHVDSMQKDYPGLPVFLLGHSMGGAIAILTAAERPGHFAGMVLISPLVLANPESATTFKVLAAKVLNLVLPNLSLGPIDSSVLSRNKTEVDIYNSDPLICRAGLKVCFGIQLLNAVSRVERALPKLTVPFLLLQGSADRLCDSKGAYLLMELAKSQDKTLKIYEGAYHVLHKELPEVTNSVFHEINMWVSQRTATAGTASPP
Put plainly: Inhibition of human recombinant MAGL expressed in HEK293 cells using 2-AG as substrate. The class given is cell-based. Summed up:
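Lysates of HEK293 cells transiently overexpressing human recombinant MAGL, 2.5 ug protein per incubation. 2-AG substrate at 50 uM.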

Assay [2] addresses T3, Fatty-acid amide hydrolase 1 (Homo sapiens) (UniProt O00519).
T3 sequence (whole entry): T1 sequence (O00519 whole entry)
Put plainly: Inhibition of human recombinant FAAH expressed in COS7 cells using anandamide as substrate assessed as remaining activity at 10 uM. The format is cell-based. The note with it: COS-7. The method, boiled down: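 Membranes of COS-7 cells transiently overexpressing human FAAH, 1 ug protein per incubation, with 20 uM anandamide substrate including 10 nM 3H-anandamide tracer. Test compound at 10 uM. Remaining activity expressed as % of control, given as range, n = 2.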

The target of assay [3] is T4, Monoglyceride lipase (Homo sapiens) (UniProt Q99685).
T4 sequence (whole entry): T2 sequence (Q99685 whole entry)
Put plainly: Inhibition of human recombinant MAGL expressed in HEK293 cells using 2-AG as substrate assessed as remaining activity at 10 uM. Summed up: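 Lysates of HEK293 cells transiently overexpressing human MAGL, 2.5 ug protein per incubation, with 50 uM 2-AG substrate. Test compound at 10 uM. Remaining activity expressed as % of control, given as range, n = 2.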

The species named for a further assay is Homo sapiens. Put plainly: Selectivity ratio of IC50 for human recombinant FAAH to IC50 for human recombinant MAGL.

Take `O=C(N1CCN(C(c2ccc(F)cc2)c2ccc(F)cc2)CC1)n1cncn1`: the IC50 in assay [1] (read-out: IC50) was 282 nM; in assay [1] (read-out: pIC50 (converted)) it was 282 nM; at Monoglyceride lipase (read-out: IC50), 0.9 nM.
With `O=C(Nc1cccnc1)N1CCN(C(c2ccccc2)c2ccccc2)CC1`, the values for the Activity in assay [2] and in assay [3] were 87% and 101%, respectively.
As to `O=C(Oc1ccc([N+](=O)[O-])cc1)N1CCC(C(c2ccc3c(c2)OCO3)c2ccc3c(c2)OCO3)CC1`, the Activity in assay [2] came out at 88%. Also, at Monoglyceride lipase (read-out: IC50), the IC50 stood at 42 nM.
The corresponding values for `O=C(Oc1ccc([N+](=O)[O-])cc1)N1CCN(C(c2ccccc2)c2ccccc2)CC1` are 86% and 257 nM.
Consider `CCOC(=O)N1CCN(C(=O)n2nnc3cccnc32)CC1`, for which the IC50 in assay [1] (read-out: IC50) was 231 nM; in assay [1] (read-out: pIC50 (converted)), 229 nM; on Monoglyceride lipase (read-out: IC50), 1910 nM.
In the case of `O=C(Nc1ccccc1)N1CCN(Cc2cccc(Oc3ccccc3)c2)CC1`, the IC50 in assay [1] (read-out: IC50) and in assay [1] (read-out: pIC50 (converted)) was 3020 nM each time. In assay [3], the Activity came out at 98%.
With `O=C(OC(C(F)(F)F)C(F)(F)F)N1CCN(Cc2cccc(Oc3ccccc3)c2)CC1`, the Activity in assay [2] is 76%. In addition, the IC50 on Monoglyceride lipase (read-out: IC50) came out at 74 nM.
Take `COc1ccc(NC(=O)N2CCN(Cc3cccc(Oc4ccccc4)c3)CC2)cc1`: the Activity is 56% in assay [2] and 78% in assay [3].
On to `O=C(Oc1ccc([N+](=O)[O-])cc1)N1CCN(Cc2ccc(Oc3ccccc3)cc2)CC1`, for which, in assay [2], the Activity was 43%. For the same compound, on Monoglyceride lipase (read-out: IC50), the IC50 was 1100 nM.
With `O=C(N1CCC(C(c2ccc3c(c2)OCO3)c2ccc3c(c2)OCO3)CC1)n1cncn1`, in the assay listed under Homo sapiens, the Ratio IC50 was above 13000. Besides, the IC50 was 4800 nM in assay [1] (read-out: IC50), 4790 nM in assay [1] (read-out: pIC50 (converted)) and 0.4 nM on Monoglyceride lipase (read-out: IC50).
As to `O=C(N1CCN(C(c2ccccc2)c2ccccc2)CC1)n1nnc2cccnc21`, the IC50 was 971 nM in assay [1] (read-out: IC50), 977 nM in assay [1] (read-out: pIC50 (converted)) and 1.7 nM at Monoglyceride lipase (read-out: IC50).
`COc1ccc(NC(=O)N2CCN(C(c3ccccc3)c3ccccc3)CC2)cc1`: the Activity in assay [2] was 89%; in assay [3], 86%.
In the case of `O=C(Nc1ccccc1)N1CCN(C(c2ccccc2)c2ccccc2)CC1`, the figures for the Activity in assay [2] and in assay [3] were 88% and 62%, respectively.
For `O=C(N1CCN(c2ccccc2)CC1)n1nnc2cccnc21`, the results for the IC50 (in assay [1] (read-out: IC50); in assay [1] (read-out: pIC50 (converted)); at Monoglyceride lipase (read-out: IC50)) were 11 nM, 11.2 nM and 275 nM, respectively.
Take `O=C(Nc1ccccn1)N1CCN(C(c2ccccc2)c2ccccc2)CC1`: the Activity in assay [2] stood at 87%; in assay [3] it was 94%.
With `O=C(N1CCN(C(c2ccccc2)c2ccccc2)CC1)n1cncn1`, the IC50 in assay [1] (read-out: IC50) is 452 nM; in assay [1] (read-out: pIC50 (converted)), 447 nM; at Monoglyceride lipase (read-out: IC50), 1.3 nM.
Turning to `O=C(N1CCN(c2ccccc2)CC1)n1cncn1`, the IC50 in assay [1] (read-out: IC50) was 6 nM; in assay [1] (read-out: pIC50 (converted)), 6.03 nM; on Monoglyceride lipase (read-out: IC50) it was 132 nM.
The corresponding values for `CCOC(=O)N1CCN(C(=O)n2cncn2)CC1` are 141 nM, 141 nM and 1660 nM.
`O=C(N1CCN(Cc2cccc(Oc3ccccc3)c2)CC1)n1nnc2cccnc21`: the Ratio IC50 in the assay listed under Homo sapiens was found to be 4. Also, the IC50 in assay [1] (read-out: IC50) was 23 nM; in assay [1] (read-out: pIC50 (converted)), 22.9 nM; at Monoglyceride lipase (read-out: IC50), 5.5 nM.
As for `O=C(OCc1ccccc1)N1CCC(C(O)(c2ccc3c(c2)OCO3)c2ccc3c(c2)OCO3)CC1`, the Activity in assay [2] and in assay [3] was 92% each time.
Turning to `O=C(N1CCN(C(c2ccccc2)c2ccccc2)CC1)n1ccnc1`, the figures for the IC50 in assay [1] (read-out: IC50) and in assay [1] (read-out: pIC50 (converted)) were 2300 nM and 2290 nM, respectively. For the same compound, the Activity in assay [3] came out at 51%.
For the compound `O=C(N1CCN(Cc2cccc(Oc3ccccc3)c2)CC1)n1ccnc1`, the values for the IC50 (in assay [1] (read-out: IC50); in assay [1] (read-out: pIC50 (converted)); at Monoglyceride lipase (read-out: IC50)) were 15 nM, 15.5 nM and 2840 nM, respectively.
As for `O=C(Nc1ccc([N+](=O)[O-])cc1)N1CCN(Cc2cccc(Oc3ccccc3)c2)CC1`, the Activity in assay [2] was determined as 98%; in assay [3] it was 102%.
For the compound `O=C(N1CCN(Cc2ccc(Oc3ccccc3)cc2)CC1)n1nnc2ccccc21`, the IC50 in assay [1] (read-out: IC50) was 708 nM; in assay [1] (read-out: pIC50 (converted)), 708 nM; at Monoglyceride lipase (read-out: IC50), 70 nM.
Consider `CCCCc1ccc(NC(=O)N2CCN(C(c3ccccc3)c3ccccc3)CC2)cc1`, for which the Activity in assay [2] was determined as 84%; in assay [3] it was 92%.
Regarding `O=C(N1CCN(Cc2ccc(Oc3ccccc3)cc2)CC1)n1ccnc1`, the IC50 in assay [1] (read-out: IC50) was 3.4 nM; in assay [1] (read-out: pIC50 (converted)), 17.4 nM; on Monoglyceride lipase (read-out: IC50), 660 nM.
Take `O=C(Nc1ccc([N+](=O)[O-])cc1)N1CCN(C(c2ccccc2)c2ccccc2)CC1`: the Activity in assay [2] came out at 84%; in assay [3], 58%.
The corresponding values for `O=C(Nc1ccc(C(F)(F)F)cc1)N1CCN(C(c2ccccc2)c2ccccc2)CC1` are 86% and 96%.
The corresponding values for `O=C(OCC(Cl)(Cl)Cl)N1CCC(C(O)(c2ccc3c(c2)OCO3)c2ccc3c(c2)OCO3)CC1` are 90% and 89%.
In the case of `O=C(N1CCN(Cc2cccc(Oc3ccccc3)c2)CC1)n1nnc2ccccc21`, in the assay listed under Homo sapiens, the Ratio IC50 was found to be 10. In addition, the IC50 was 89 nM in assay [1] (read-out: IC50), 89.1 nM in assay [1] (read-out: pIC50 (converted)) and 7.8 nM at Monoglyceride lipase (read-out: IC50).
As for `O=C(N1CCC(C(O)(c2ccc3c(c2)OCO3)c2ccc3c(c2)OCO3)CC1)n1cncn1`, the Ratio IC50 in the assay filed under Homo sapiens worked out at 2320. Besides, the IC50 is 1620 nM in assay [1] (read-out: IC50), 1620 nM in assay [1] (read-out: pIC50 (converted)) and 0.692 nM on Monoglyceride lipase (read-out: pIC50 (converted)).
Regarding `O=C(N1CCN(Cc2cccc(Oc3ccccc3)c2)CC1)n1cncn1`, the Ratio IC50 in the assay listed under Homo sapiens came out at 4.5. The IC50 in assay [1] (read-out: IC50) was 2.7 nM; in assay [1] (read-out: pIC50 (converted)) it was 2.69 nM; at Monoglyceride lipase (read-out: IC50), 0.6 nM.
Turning to `O=C(N1CCN(C(c2ccccc2)c2ccccc2)CC1)n1cnc(-c2ccccc2)c1`, the Activity came to 62% in assay [2] and 93% in assay [3].
With `O=C(Oc1ccc([N+](=O)[O-])cc1)N1CCN(C(c2ccc(F)cc2)c2ccc(F)cc2)CC1`, in assay [2], the Activity worked out at 85%. In addition, the IC50 on Monoglyceride lipase (read-out: IC50) was 347 nM.
`O=C(Oc1ccc([N+](=O)[O-])cc1)N1CCC(=C(c2ccc3c(c2)OCO3)c2ccc3c(c2)OCO3)CC1`: the Activity in assay [2] worked out at 89%; in assay [3], 85%.
